Test results as given in ChEMBL document CHEMBL2016528, “Synthesis and biological evaluation of bifendate-chalcone hybrids as a new class of potential P-glycoprotein inhibitors” (Bioorg Med Chem, 2012).
Active and inactive are the calls of the source. No cut-off for these calls is given here.

Tests used:
[1] = test system: P-glycoprotein (P-gp); assay: Ratio of IC50 for human K562/A02 cells overexpress P-gp to IC50 for human K562 cells; assay type: cell-based; conditions: K562/A02 cells overexpressing P-gp and parental K562 cells, read-out: Ratio IC50
[2] = test system: K562; assay: Growth inhibition of human K562 cells at 0.2 uM after 72 hrs by MTS assay; assay type: functional, cell-based
In short: (§1)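 ADR at 3.5 µM (K562/A02) or 0.2 µM (K562), alone or combined with compound at 2.5, 5 or 10 µM, for 72 h. Survival measured by MTS and given as percent growth of untreated control. Mean ± S.D. of three independent experiments; statistics versus ADR alone.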

[3] = Cytotoxicity against human K562/A02 cells overexpress P-gp after 72 hrs by MTS assay; assay type: ADME, cell-based; conditions: K562/A02, 72 h
In short: (§2)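 Cells (1×10⁴/well) seeded and grown 24 h, then exposed to a range of compound concentrations for 72 h at 37 °C, 5% CO₂. MTS added for 3 h, absorbance read at 490 nm. IC50 = concentration giving 50% growth decrease, taken from dose–response curves; mean of triplicate experiments. K562/A02 is the adriamycin-induced P-gp-overexpressing subline.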

[4] = test system: K562; assay: Cytotoxicity against human K562 cells after 72 hrs by MTS assay; assay type: cell-based; conditions: K562, 72 h; in short: as §2
[5] = test system: K562/A02; assay: Growth inhibition of human K562/A02 cells at 3.5 uM after 72 hrs by MTS assay; assay type: functional, cell-based; in short: as §1
[6] = Growth inhibition of human K562/A02 cells at 10 uM after 72 hrs by MTS assay; assay type: cell-based; conditions: read-out: GI
In short: (§3)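 K562 and K562/A02 cells given compound alone at 10 µM for 72 h. Survival measured by MTS and expressed as percent of untreated control. Three independent experiments.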

[7] = Growth inhibition of human K562 cells at 10 uM after 72 hrs by MTS assay; assay type: cell-based; conditions: read-out: GI; in short: as §3
[8] = test system: K562; assay: Induction of rhodamine-123 accumulation in human K562 cells preincubated for 1 hr prior rhodamine 123 addition measured after 30 mins by flow cytometry relative to control; assay type: functional, cell-based
In short: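 Cells (1×10⁶) pre-incubated with compound or 0.1% DMSO vehicle at 37 °C for 1 h. Rhodamine 123 then added to 0.5 µM for 30 min. Cell-associated fluorescence read by flow cytometry. Fold change = fluorescence divided by that of DMSO control cells; mean ± S.D. of three independent experiments.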

[9] = test system: K562; assay: Potentiation of adriamycin-induced cytotoxicity against human K562 cells at 2.5 to 10 uM after 72 hrs by MTS assay; assay type: functional, cell-based; in short: as §1
[10] = molecular target: T1, ATP-dependent translocase ABCB1 (Homo sapiens, UniProt P08183); assay: Inhibition of P-glycoprotein in human K562/A02 cells assessed as potentiation of adriamycin-induced cytotoxicity at 10 uM preincubated for 24 hrs followed by washout before addition of adriamycin measured after 72 hrs by MTS assay (reference value: 33.59 uM); assay type: cell-based; conditions: k562/a02, 72 h
T1 sequence (P08183 whole entry): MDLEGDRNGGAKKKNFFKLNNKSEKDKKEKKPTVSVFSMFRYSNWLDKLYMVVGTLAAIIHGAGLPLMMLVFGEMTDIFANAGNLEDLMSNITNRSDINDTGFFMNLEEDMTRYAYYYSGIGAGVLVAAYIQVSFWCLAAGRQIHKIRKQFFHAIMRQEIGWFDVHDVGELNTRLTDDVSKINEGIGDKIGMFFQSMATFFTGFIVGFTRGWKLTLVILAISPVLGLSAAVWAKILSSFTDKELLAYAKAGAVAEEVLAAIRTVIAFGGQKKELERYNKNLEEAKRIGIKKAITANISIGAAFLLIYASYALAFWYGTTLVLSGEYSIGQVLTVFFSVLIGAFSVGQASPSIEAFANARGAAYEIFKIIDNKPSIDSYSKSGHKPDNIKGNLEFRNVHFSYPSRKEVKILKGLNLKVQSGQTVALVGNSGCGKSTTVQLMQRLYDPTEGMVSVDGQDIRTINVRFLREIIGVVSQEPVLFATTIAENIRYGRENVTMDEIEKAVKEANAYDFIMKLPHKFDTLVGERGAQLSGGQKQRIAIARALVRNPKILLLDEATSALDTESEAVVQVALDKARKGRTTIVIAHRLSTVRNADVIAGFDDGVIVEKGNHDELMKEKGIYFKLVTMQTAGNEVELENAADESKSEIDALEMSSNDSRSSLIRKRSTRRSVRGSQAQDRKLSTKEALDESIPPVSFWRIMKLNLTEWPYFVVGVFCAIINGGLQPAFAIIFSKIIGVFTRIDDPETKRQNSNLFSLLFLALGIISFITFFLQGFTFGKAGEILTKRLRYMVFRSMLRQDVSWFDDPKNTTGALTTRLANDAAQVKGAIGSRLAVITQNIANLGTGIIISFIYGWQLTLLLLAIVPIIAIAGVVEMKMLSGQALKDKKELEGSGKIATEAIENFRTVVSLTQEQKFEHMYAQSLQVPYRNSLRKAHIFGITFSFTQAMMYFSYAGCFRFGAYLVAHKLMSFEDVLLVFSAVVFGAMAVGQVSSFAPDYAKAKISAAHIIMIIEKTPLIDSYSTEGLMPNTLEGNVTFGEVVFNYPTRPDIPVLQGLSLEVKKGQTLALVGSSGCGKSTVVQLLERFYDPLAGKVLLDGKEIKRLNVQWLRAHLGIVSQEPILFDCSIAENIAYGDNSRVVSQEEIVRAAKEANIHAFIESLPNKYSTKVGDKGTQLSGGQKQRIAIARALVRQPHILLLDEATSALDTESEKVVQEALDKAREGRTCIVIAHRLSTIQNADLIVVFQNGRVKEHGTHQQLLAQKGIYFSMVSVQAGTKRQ
In short: (§4)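 K562/A02 cells (1×10⁵/well) cultured overnight, then treated with 10 µM compound for 24 h. Washed three times with PBS and moved to compound-free medium. ADR at various concentrations added 0, 6, 12 or 24 h after removal, then 72 h further incubation. Read by MTS at 490 nm; ADR IC50 derived; mean ± S.E. of triplicates.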

[11] = Down regulation of P-gp level in human K562/A02 cells at 10 uM after 72 hrs by Western blotting analysis; assay type: functional, cell-based
[12] = Down regulation of P-gp mRNA level in human K562/A02 cells at 10 uM after 72 hrs by RT-PCR analysis; assay type: functional, cell-based
[13] = molecular target: T1, ATP-dependent translocase ABCB1; assay: Inhibition of P-glycoprotein in human K562/A02 cells assessed as potentiation of adriamycin-induced cytotoxicity at 2.5 to 10 uM after 72 hrs by MTS assay; assay type: cell-based; conditions: k562/a02, 72 h; in short: as §1
[14] = Cytotoxicity against human K562/A02 cells assessed as survival rate at 10 uM after 72 hrs by MTS assay; assay type: cell-based; conditions: read-out: Activity; in short: as §3
[15] = test system: K562/A02; assay: Inhibition of Pgp-mediated rhodamine 123 efflux in human K562/A02 cells assessed as intracellular rhodamine 123 accumulation preincubated for 30 mins measured after 60 mins by fluorescence microscopy relative to control; assay type: cell-based
In short: (§5)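 Efflux assay: K562/A02 cells incubated 30 min with 0.5 µM rhodamine 123 plus compound (0.33, 3.3 or 10 µM). Cells washed twice with PBS, resuspended in medium and left 60 min at 37 °C to efflux dye. Retained dye viewed by fluorescence microscopy, with flow cytometry in parallel; 0.1% DMSO as vehicle control.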

[16] = Effect on P-gp ATPase activity assessed as relative light units at 40 uM by P-gp-GloTM assay (reference value: 242328 +/- 1398 RLU)
[17] = molecular target: T1, ATP-dependent translocase ABCB1; assay: Inhibition of P-glycoprotein in human K562/A02 cells assessed as potentiation of adriamycin-induced cytotoxicity by measuring survival rate at 10 uM after 72 hrs by MTS assay (reference value: 95%); assay type: cell-based; conditions: k562/a02, 72 h
[18] = molecular target: T1, ATP-dependent translocase ABCB1; assay: Inhibition of P-glycoprotein in human K562/A02 cells assessed as potentiation of adriamycin-induced cytotoxicity at 10 uM preincubated for 24 hrs followed by washout addition of adriamycin at 24 hrs post washout measured after 72 hrs by MTS assay (reference value: 51.67 uM); assay type: cell-based; conditions: k562/a02, 72 h; in short: as §4
[19] = molecular target: T1, ATP-dependent translocase ABCB1; assay: Inhibition of P-glycoprotein in human K562/A02 cells assessed as potentiation of adriamycin-induced cytotoxicity at 10 uM preincubated for 24 hrs followed by washout addition of adriamycin at 12 hrs post washout measured after 72 hrs by MTS assay (reference value: 54.11 uM); assay type: cell-based; conditions: k562/a02, 72 h; in short: as §4
[20] = molecular target: T1, ATP-dependent translocase ABCB1; assay: Inhibition of P-glycoprotein in human K562/A02 cells assessed as potentiation of adriamycin-induced cytotoxicity at 10 uM preincubated for 24 hrs followed by washout addition of adriamycin at 6 hrs post washout measured after 72 hrs by MTS assay (reference value: 35.15 uM); assay type: cell-based; conditions: k562/a02, 72 h; in short: as §4
[21] = molecular target: T1, ATP-dependent translocase ABCB1; assay: Inhibition of P-glycoprotein in human K562/A02 cells assessed as potentiation of adriamycin-induced cytotoxicity by measuring survival rate at 5 uM after 72 hrs by MTS assay (reference value: 95%); assay type: cell-based; conditions: k562/a02, 72 h; in short: as §1
[22] = molecular target: T1, ATP-dependent translocase ABCB1; assay: Inhibition of P-glycoprotein in human K562/A02 cells assessed as potentiation of adriamycin-induced cytotoxicity by measuring survival rate at 2.5 uM after 72 hrs by MTS assay (reference value: 95%); assay type: cell-based; conditions: k562/a02, 72 h; in short: as §1
[23] = test system: K562/A02; assay: Inhibition of Pgp-mediated rhodamine 123 efflux in human K562/A02 cells assessed as intracellular rhodamine 123 accumulation at 3.3 uM preincubated for 30 mins measured after 60 mins by fluorescence microscopy relative to control; assay type: cell-based; in short: as §5
[24] = Effect on P-gp ATPase activity assessed as relative light units at 200 uM by P-gp-GloTM assay
In short: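 P-gp ATPase measured by luminescence of remaining ATP; RLU inversely related to ATPase activity. Means of three separate experiments; Student's t test against untreated.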

| Compound | IC50 [3] [µM] | IC50 [4] [µM] | inhibition at 72 h, 10 µM [6] [%] | inhibition at 72 h, 10 µM [7] [%] | Activity [8] | further results |
| --- | --- | --- | --- | --- | --- | --- |
| COc1cccc2c1C(=O)c1c(O)c3c(c(O)c1C2=O)C[C@@](O)(C(=O)CO)C[C@@H]3O[C@H]1C[C@H](N)[C@H](O)[C@H](C)O1 [DOXORUBICIN] | 46.7 | 0.43 | – | – | – | selectivity ratio [1]: 108; growth inhibition (GI) [2]: inactive; growth inhibition (GI) [5]: inactive |
| COC(=O)c1cc(OC)c2c(c1-c1c(/C=C/C(=O)c3cc(OC)c(OC)c(OC)c3)cc(OC)c3c1OCO3)OCO2 | > 200 | 172 | < 10 | < 10 | inactive | – |
| COc1ccc(CCN(C)CCCC(C#N)(c2ccc(OC)c(OC)c2)C(C)C)cc1OC (stereo not given) | – | – | < 10 | < 10 | inactive | Activity [9]: inactive; inhibition (INH) [10]: Active |
| COC(=O)c1cc(OC)c2c(c1-c1c(/C=C/C(=O)c3ccc(O)cc3)cc(OC)c3c1OCO3)OCO2 | > 100 | > 100 | – | – | – | – |
| COC(=O)c1cc(OC)c2c(c1-c1c(/C=C/C(=O)c3ccc(OC)cc3OC)cc(OC)c3c1OCO3)OCO2 | > 100 | > 100 | – | – | – | – |
| COC(=O)c1cc(OC)c2c(c1-c1c(/C=C/C(=O)c3ccc([N+](=O)[O-])cc3)cc(OC)c3c1OCO3)OCO2 | > 100 | 73.4 | – | – | – | – |
| COC(=O)c1cc(OC)c2c(c1-c1c(/C=C(\C#N)C(=O)c3cc(OC)c(OC)c(OC)c3)cc(OC)c3c1OCO3)OCO2 | 38.9 | 60.3 | – | – | – | – |
| COC(=O)c1cc(OC)c2c(c1-c1c(/C=C/C(=O)c3ccccc3)cc(OC)c3c1OCO3)OCO2 | > 100 | > 100 | – | – | – | – |
| COC(=O)c1cc(OC)c2c(c1-c1c(/C=C/C(=O)c3cc(OC)ccc3OC)cc(OC)c3c1OCO3)OCO2 | > 200 | > 200 | < 10 | < 10 | inactive | Activity [11]: inactive; Activity [12]: inactive; inhibition (INH) [13]: Active |
| COC(=O)c1cc(OC)c2c(c1-c1c(/C=C/C(=O)c3ccccc3OC)cc(OC)c3c1OCO3)OCO2 | > 200 | > 200 | < 10 | < 10 | inactive | Activity [11]: inactive; Activity [12]: inactive; inhibition (INH) [13]: Active |
| COC(=O)c1cc(OC)c2c(c1-c1c(/C=C/C(=O)c3cc(C)ccc3C)cc(OC)c3c1OCO3)OCO2 | > 200 | > 200 | < 10 | < 10 | inactive | Activity [9]: inactive; Activity [11]: inactive; viability at 72 h, 10 µM [14]: 95%; inhibition [15]: Dose-dependent effect; RLU [16]: 271000; Activity [17]: 5%; inhibition (INH) [18]: Active; inhibition (INH) [10]: Active; Activity [12]: inactive; inhibition (INH) [19]: Active; inhibition (INH) [13]: Active; inhibition (INH) [20]: Active; Activity [21]: 20%; Activity [22]: 46%; inhibition [23]: Active |
| COC(=O)c1cc(OC)c2c(c1-c1c(/C=C/C(=O)c3ccc(OC)cc3)cc(OC)c3c1OCO3)OCO2 | > 100 | > 100 | – | – | – | – |
| SODIUM ORTHOVANAD | – | – | – | – | – | RLU [24]: 282000 |
| COC(=O)c1cc(OC)c2c(c1-c1c(/C=C(\C#N)C(=O)c3ccc(OC)cc3)cc(OC)c3c1OCO3)OCO2 | 37.2 | > 100 | – | – | – | – |
| COC(=O)c1cc(OC)c2c(c1-c1c(C(=O)OC)cc(OC)c3c1OCO3)OCO2 [BIFENDATE] | > 100 | > 100 | – | – | – | – |
| COC(=O)c1cc(OC)c2c(c1-c1c(/C=C(\C#N)C(=O)c3ccc(C)cc3)cc(OC)c3c1OCO3)OCO2 | 48.4 | 61.3 | – | – | – | – |
